Experimental data published in ChEMBL document CHEMBL4706516, “Development of dual inhibitors targeting pyruvate dehydrogenase kinases and human lactate dehydrogenase A: High-throughput virtual screening, synthesis and biological validation” (Eur J Med Chem, 2020).
The source made the active and inactive calls. No cut-off for these calls is given here.

Key:
Sus scrofa = organism: Sus scrofa; assay: Inhibition of pig PDK assessed as catalytic activity at 10 uM by PDC assay
[1] = target: T1, L-lactate dehydrogenase A chain (Homo sapiens, UniProt P00338); assay: Inhibition of LDHA (unknown origin) in presence of NADH and sodium pyruvate at 10 uM by enzymatic assay relative to parent compound
Summary of the method: (§1)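 LDHA at 5 nM final in buffer of 150 mM Tris-HCl pH 7.4 with EDTA and 0.01% Tween-20, compounds in 1% DMSO. Reaction started with substrate solution, final NADH 0.06 mM and sodium pyruvate 0.2 mM. After 10 min at room temperature, plates read at 340 nm. Screening done at a single concentration of 10.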

A549 [2] = assay: Antiproliferative activity against human A549 assessed as cell growth inhibition at 20 uM measured after 72 hrs by MTT assay; format: functional
Summary of the method: (§2)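 A549 cells grown in DMEM with 10% FBS and 1% penicillin/streptomycin, 5% CO2, humidified; exponential-phase cells used. Cells seeded at 2000/well, exposed to compound for 72 h, then MTT added and incubated 4 h before readout. Single-concentration screening at […]; EC50 values calculated from two independent experiments.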

[3] = Inhibition of pig PDK assessed as catalytic activity measured after 30 mins by microplate reader based assay; parameters: species or system Sus scrofa
Summary of the method: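 Pig PDC preincubated 30 min at 37 °C in Mops pH 7.20 buffer with EDTA, KCl, MgCl2, acetyl-CoA, NADH, DTT and NaF. Kinase reaction started by adding ATP-containing buffer with or without compound; ATP-free wells serve as no-PDK controls. Reaction run 3 min at 37 °C, then stopped with ADP and pyruvate. Remaining PDC activity measured at 340 nm in Tris pH 7.8 with TPP, NAD+, pyruvate and CoA. IC50 is the mean of three independent experiments.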

[4] = target: T1, L-lactate dehydrogenase A chain; assay: Inhibition of LDHA (unknown origin) in presence of NADH and sodium pyruvate measured after 10 mins by enzymatic assay; summary of the method: as §1
A549 [5] = assay: Metabolic modulatory effect in human A549 cells assessed as decrease in lactate formation measured after 4 hrs by Flex analyzer; format: functional, cell-based; settings: dose 10-40 µM
Summary of the method: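 A549 cells, 2 × 10^5 per well, plated overnight, then treated at […] for 4 h at 37 °C. Medium collected and centrifuged 10 min at 10000 rpm to remove debris. Lactate in the medium measured on a Nova Bioprofile Flex analyzer.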

A549 [6] = assay: Anticancer activity against human A549 assessed as cell growth inhibition measured after 72 hrs by MTT assay; format: functional, cell-based; settings: A549, 72 h; summary of the method: as §2
A549 [7] = assay: Metabolic modulatory effect in human A549 cells assessed as increase in oxygen consumption rate at 10 to 40 uM measured after 4 hrs by seahorse XF24 extracellular flux analyzer assay; format: functional, cell-based; settings: dose 10-40 µM

Compound | IC50 [3] | IC50 [4] | other results
CCOC(=O)C(=O)N1CCN(c2nc(-c3ccccc3)c3c(c2C#N)CC(C)(C)OC3)CC1 |  |  | inhibition (Sus scrofa): 50%; inhibition [1]: Active; inhibition (A549 [2]): inactive
COc1cc(OC)cc(N2CCN(C(=O)COc3c(C)occc3=O)CC2)c1 | > 10 µM | > 10 µM | 
CCOC(=O)C(=O)N1CCN(c2nc(C)c3c(c2C#N)CCCC3)CC1 |  |  | inhibition (Sus scrofa): 50%; inhibition [1]: Active; inhibition (A549 [2]): inactive
COc1cccc(C(=O)N2CCN(CCOc3c(C)occc3=O)CC2)c1 | > 10 µM | > 10 µM | 
Cc1occc(=O)c1OCCN1CCN(C(=O)c2ccco2)CC1 | 1.6 µM | 0.7 µM | Activity (A549 [5]): Dose-dependent effect; EC50 (A549 [6]): 15.7 µM; Activity (A549 [7]): Active
Cc1occc(=O)c1OCC(=O)N1CCN(c2ccccc2)CC1 | 1.8 µM | > 10 µM | 
Cc1occc(=O)c1OCC(=O)N1CCN(c2cccc(F)c2)CC1 | 1 µM | > 10 µM | 
Cc1cc(C)cc(N2CCN(C(=O)COc3c(C)occc3=O)CC2)c1 | 8.1 µM | > 10 µM | 
COc1cccc(N2CCN(C(=O)COc3coc(C)cc3=O)CC2)c1 |  |  | inhibition (Sus scrofa): 50%; inhibition [1]: Active; inhibition (A549 [2]): inactive
Cc1occc(=O)c1OCC(=O)N1CCN(c2ccc(F)cc2)CC1 | 1.4 µM | 3.7 µM | 
Cc1ccccc1N1CCN(C(=O)COc2c(C)occc2=O)CC1 | > 10 µM | > 10 µM | 
COc1ccc(N2CCN(C(=O)COc3c(C)occc3=O)CC2)cc1 | > 10 µM | 0.56 µM | 
Cc1occc(=O)c1OCCN1CCN(C(=O)c2ccccc2[N+](=O)[O-])CC1 | 3 µM | > 10 µM | 
CC(C)c1nc(N2CCN(C(=O)C(=O)NCCO)CC2)c(C#N)c2c1CCC2 |  |  | inhibition (Sus scrofa): 50%; inhibition [1]: Active; inhibition (A549 [2]): inactive
Cc1occc(=O)c1OCCN1CCN(C(=O)c2ccc(Cl)cc2)CC1 | 3.9 µM | 2.7 µM | EC50 (A549 [6]): > 20 µM
Cc1occc(=O)c1OCCN1CCN(C(=O)C(Cl)Cl)CC1 | > 10 µM | > 10 µM | 
Cc1occc(=O)c1OCC(=O)N1CCN(c2ncccn2)CC1 | > 10 µM | > 10 µM | 

Compound | IC50 [3] | IC50 [4] | other results
Cc1occc(=O)c1OCCN1CCN(C(=O)c2ccc(F)cc2)CC1 | 0.8 µM | 0.15 µM | Activity (A549 [5]): Dose-dependent effect; EC50 (A549 [6]): 13.2 µM; Activity (A549 [7]): Active
Cc1occc(=O)c1OCC(=O)N1CCN(c2ccccc2[N+](=O)[O-])CC1 | 6.3 µM | > 10 µM | 
Cc1occc(=O)c1OCC(=O)N1CCN(c2ccccn2)CC1 | > 10 µM | > 10 µM | 
Cc1occc(=O)c1OCCN1CCN(C(=O)c2ccc(C(F)(F)F)cc2)CC1 | 5.1 µM | 4.7 µM | EC50 (A549 [6]): > 20 µM
COc1cccc(N2CCN(C(=O)COc3c(C)occc3=O)CC2)c1 | > 10 µM | 4.6 µM | 
Cc1occc(=O)c1OCCN1CCN(C(=O)c2ccccc2)CC1 | > 10 µM | 2.8 µM | 
Cc1occc(=O)c1OCCN1CCN(C(=O)c2ccccc2F)CC1 | 5.9 µM | 3.4 µM | EC50 (A549 [6]): > 20 µM
Cc1occc(=O)c1OCC(=O)N1CCN(c2cccc(Cl)c2)CC1 | 9.1 µM | 5.9 µM | inhibition (Sus scrofa): 50%; EC50 (A549 [6]): 18.5 µM; inhibition at 20 µM (A549 [2]): 51%
Cc1nc(N2CCN(C(=O)C(=O)NCCO)CC2)c(C#N)c2c1CCCC2 |  |  | inhibition (Sus scrofa): 50%; inhibition [1]: Active; inhibition (A549 [2]): inactive
Cc1occc(=O)c1OCC(=O)N1CCN(c2ccccc2F)CC1 | > 10 µM | > 10 µM | 
O=C(CN1C(=O)c2ccccc2N2C(=O)c3ccccc3C12)NCCNc1ncccn1 (stereo unspecified) |  |  | inhibition (Sus scrofa): 50%; inhibition [1]: Active; inhibition at 20 µM (A549 [2]): 50%
Cc1occc(=O)c1OCC(=O)N1CCN(c2ccc([N+](=O)[O-])cc2)CC1 | 0.8 µM | 6.9 µM | 
Cc1cccc(C(=O)N2CCN(CCOc3c(C)occc3=O)CC2)c1 | > 10 µM | 7.7 µM | 
CCOC(=O)C(=O)N1CCN(c2nc(C(C)C)c3c(c2C#N)CCC3)CC1 |  |  | inhibition (Sus scrofa): 50%; inhibition [1]: Active; inhibition (A549 [2]): inactive
Cc1occc(=O)c1OCC(=O)N1CCN(C(c2ccccc2)c2ccccc2)CC1 | > 10 µM | 7.3 µM | 
CC1(C)Cc2c(C#N)c(N3CCN(C(=O)C(=O)NCCO)CC3)nc(-c3ccccc3)c2CO1 |  |  | inhibition (Sus scrofa): 50%; inhibition [1]: Active; inhibition (A549 [2]): inactive
